The source of these data is ChEMBL document CHEMBL4765342, “Substituted benzothiophene and benzofuran derivatives as a novel class of bone morphogenetic Protein-2 upregulators: Synthesis, anti-osteoporosis efficacies in ovariectomized rats and a zebrafish model, and ADME properties” (Eur J Med Chem, 2020).

Data set [1] in a line: Toxicity in BALB/c mouse assessed as necrosis in renal tubular epithelial cells at 50 to 100 mg/kg, ig administered for 14 days. It is filed as organism-based. The conditions noted are these: in vivo, po, 336 h, dose 50-100 mg/kg, time 14 day. The gist of the method:
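BALB/c mice, 10 per group: untreated blank group plus low (50 mg/kg) and high (100 mg/kg) dose groups, intragastric once daily for 14 days. Hair, behaviour and neurological signs monitored throughout. At day 14 mice were weighed and dissected. Kidney and liver tissue was fixed in 3 mm pieces, dehydrated through graded alcohol, cleared in xylene, embedded in paraffin, sectioned and examined histopathologically.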

Data set [2] in a line: Renal toxicity in BALB/c mouse assessed as effect on serum creatinine level at 50 to 100 mg/kg, ig administered for 14 days. It is filed as organism-based. The following applies: in vivo, po, 336 h, dose 50-100 mg/kg, time 14 day. The method, boiled down:
(§1)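 BALB/c mice, 10 per group, gavaged daily for 14 days at 50 or 100 mg/kg; blank control group included. Hair, behaviour and neurological signs (fremitus, convulsion, spasm, gait disturbance) were observed. At day 14, mice were weighed and given routine blood tests and serum biochemistry (ALT, AST, urea, creatinine; n = 10). Liver and kidney were examined on paraffin-embedded histology sections.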

A short description of data set [3]: Permeability across apical to basolateral side in human Caco-2 cells assessed as transepithelial electrical resistance at 10 uM incubated for 2 hrs LC-MS/MS analysis. It is filed as ADME, cell-based. The conditions noted are these: caco-2, 2 h. The method, boiled down:
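Caco-2 monolayers, apical to basolateral direction. Plates preincubated 30 min at 37 °C, then exposed to 10 µM compound for 2 h at 37 °C without shaking. Donor and receiver samples were quenched, centrifuged and measured by LC/MS/MS, in duplicate. Papp calculated from receiver concentration, area and time. Monolayer integrity checked by TEER and by Lucifer yellow leakage (30 min, 37 °C, ex 485/em 530 nm).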

Data set [4] is described as follows: Toxicity in BALB/c mouse assessed as fremitus at 50 to 100 mg/kg, ig administered for 14 days. Type of data set: organism-based. The following applies: in vivo, po, 336 h, dose 50-100 mg/kg, time 14 day. The method, boiled down:
as §1

The nature of data set [5]: in vitro. The following applies: human, liver microsomes.
A short description of data set [6]: AUC (0 to infinity) in Sprague-Dawley rat at 10 mg/kg, po by LC-MS/MS analysis. The following applies: in vivo. The arrangement: route oral, time infinity, dose 10 mg/kg. It is filed as ADME, organism-based. The gist of the method: (§2)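 The acid metabolite of the parent ester was dosed directly to Sprague-Dawley rats, iv or intragastrically (n=3). Plasma (50 µL) was spiked with 5 µL DMSO, extracted with 300 µL acetonitrile containing 50 ng/mL diclofenac internal standard, then vortexed and centrifuged at 4 °C. Supernatant was quantified by LC/MS/MS against plasma calibration standards and QCs. AUC came from noncompartmental analysis.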

The target in the next data set is Cytochrome P450 3A4 (Homo sapiens, UniProt P08684). The data set is described as follows: Inhibition of CYP3A4 in human liver microsomes using midazolam as substrate incubated for 5 mins followed by NADPH addition and measured after 20 mins by LC-MS/MS analysis. Type of data set: ADME. The method, boiled down:
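Human liver microsomes at 0.2 mg/mL mixed with probe substrates, preincubated 5 min at 37 °C. Reaction started with NADPH and run 20 min at 37 °C in a shaking bath. Quenched, held at -20 °C for 1 h, centrifuged, and the supernatant analysed by LC/MS/MS. Assay validated with specific inhibitors for each isoform.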
(In general: Liver microsomes are a subcellular fraction often used to study metabolism.)

Data set [7] in a line: Oral bioavailability in Sprague-Dawley rat at 10 mg/kg by LC-MS/MS analysis. Type of data set: ADME, organism-based. The following applies: in vivo. The gist of the method: (§3)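 SD rats dosed iv or intragastrically. Plasma (50 µL) was mixed with diclofenac internal standard (50 ng/mL, 300 µL), vortexed, centrifuged at 4 °C, and the supernatant analysed by LC/MS/MS against spiked standard and QC curves. Noncompartmental parameters calculated; mean ± SD, n = 3 (bioavailability excepted).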

Data set [8] in a line: in vitro. The conditions noted are these: human, liver microsomes. The source holds these as a separate data set.
The nature of data set [9]: Toxicity in BALB/c mouse assessed as effect on hair at 50 to 100 mg/kg, ig administered for 14 days. It is filed as organism-based. The following applies: in vivo, po, 336 h, dose 50-100 mg/kg, time 14 day. The method, boiled down: as §1
Data set [10] is described as follows: AUC (0 to t) in Sprague-Dawley rat at 2 mg/kg, iv by LC-MS/MS analysis. Type of data set: ADME, organism-based. The arrangement: dose 2 mg/kg. The conditions noted are these: in vivo. The gist of the method:
as §2

A short description of data set [11]: Toxicity in BALB/c mouse assessed as muscle spasm at 50 to 100 mg/kg, ig administered for 14 days. The following applies: in vivo, po, 336 h, dose 50-100 mg/kg, time 14 day. Type of data set: organism-based. The gist of the method:
as §1

Data set [12] is described as follows: Half life in Sprague-Dawley rat at 2 mg/kg, iv by LC-MS/MS analysis. The following applies: in vivo. Type of data set: ADME, organism-based. The method, boiled down: as §3

A value given as a limit tells only on which side of the number the result lay.

Sequence of Cytochrome P450 3A4 (P08684 whole entry, canonical isoform): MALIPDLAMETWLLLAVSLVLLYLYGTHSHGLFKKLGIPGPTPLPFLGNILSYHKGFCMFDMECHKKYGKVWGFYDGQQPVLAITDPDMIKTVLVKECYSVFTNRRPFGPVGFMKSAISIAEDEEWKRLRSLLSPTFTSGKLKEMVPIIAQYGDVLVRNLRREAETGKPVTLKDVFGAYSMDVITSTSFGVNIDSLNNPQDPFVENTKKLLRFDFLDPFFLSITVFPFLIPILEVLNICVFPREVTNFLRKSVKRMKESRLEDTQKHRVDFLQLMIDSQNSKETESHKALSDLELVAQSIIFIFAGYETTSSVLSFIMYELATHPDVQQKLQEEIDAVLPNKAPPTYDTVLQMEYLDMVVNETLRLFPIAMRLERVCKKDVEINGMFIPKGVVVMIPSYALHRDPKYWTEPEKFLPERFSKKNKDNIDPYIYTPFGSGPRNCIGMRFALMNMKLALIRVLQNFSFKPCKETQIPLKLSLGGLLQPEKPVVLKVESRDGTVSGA

A word on the half-life: it is the time needed for the level to fall by half in the phase considered. Read a high half-life as slow decline. A word on the AUC(0-inf): it is total exposure, with the tail of the curve extrapolated. As usually defined, the IC50 is the point on the concentration scale where inhibition reaches its midpoint. A higher IC50 goes with a need for much substance. Usually bioavailability stands for the share of a dose that reaches the circulation, judged against a reference dose that is usually intravenous. A word on the microsomal CLint: it is a measure of how fast metabolising enzymes remove a compound, apart from limits set by blood flow. Broadly, the AUC(0-t) is exposure summed from dosing to a finite time, without extrapolation to infinity. Low readings indicate low exposure, high ones high exposure. Regarding `COc1ccc2cc(C(=O)NCCN(C)C)oc2c1.CS(=O)(=O)O`, the Activity entry in data set [1] was “Toxic”; in data set [2], “Non-Toxic”; in [3], 341 Ω·cm²; in data set [4] it was “Non-Toxic”; in [9], “Non-Toxic”; in data set [11], “Non-Toxic”. The half-life at 0.5 h, 100 µM in the data set “in vitro [5]” amounted to 1.72 h. This molecule also returned an AUC(0-inf) in [6] of 286 ng·h/mL. Besides, the IC50 on Cytochrome P450 3A4 is more than 10 µM. Moreover, the bioavailability in data set [7] was determined as 83.1%. This molecule also had a microsomal CLint at 0.5 h, 100 µM in “in vitro [8]” of 6.73 µL/min/mg. In [10], the AUC(0-t) was found to be 59.5 ng·h/mL. This molecule also showed a half-life in data set [12] of 2.52 h.
